According to ChEMBL document CHEMBL5357047, “The development of thymol-isatin hybrids as broad-spectrum antibacterial agents with potent anti-MRSA activity” (RSC Med Chem, 2024):
≈ marks a conversion by molar mass, not a printed value. Calls of active or inactive are those of the source. The rule behind the calls is not given here.

Tests used:
Klebsiella pneumoniae = experiment: Antibacterial activity against clinically isolated Klebsiella pneumoniae RBRJ024 assessed as inhibition of bacterial growth at 50 uM measured after 48 hrs by agar well diffusion method; type: functional; settings: read-out: IZ
Staphylococcus aureus [1] = experiment: Bactericidal activity against Staphylococcus aureus MTCC 740 assessed as inhibition of bacterial growth measured after 48 hrs by agar plate method; type: functional
How it was run: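 MBC: aliquots from microdilution wells without colour change subcultured on drug-free Mueller Hinton agar, 48 h at 37 °C aerobically. MBC is the lowest concentration with no visible growth. Triplicate.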

[2] = Cytotoxicity against mouse L929 cells assessed as reduction in cell viability measured after 72 hrs by MTT assay; type: toxicity, cell-based
How it was run: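 L929 cells (ATCC) grown in DMEM with 10% FBS and penicillin/streptomycin at 37 °C, 5% CO2; seeded at 5 × 10^3 cells per well and exposed to serial dilutions for 72 h, paclitaxel as positive control. MTT (5 mg mL−1), formazan dissolved in DMSO, absorbance at 490 nm; viability relative to control after blank subtraction; IC50 in μM.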

Staphylococcus aureus [3] = experiment: Disruption of biofilms against 48 hrs preformed Methicillin-resistant Staphylococcus aureus assessed as eradication of biofilms measured after 24 hrs by crystal violet staining method; type: functional
How it was run: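 MRSA (1 × 10^5 CFU mL−1, diluted 1:100) grown 48 h at 37 °C in tryptone soy broth with 3% glucose. […] Saline wash, 95% ethanol fixation 30 min, 0.1% crystal violet 30 min at 25 °C, elution with 95% ethanol, OD 545 nm. MBEC determined. Triplicate.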

Staphylococcus aureus [4] = experiment: Anti-biofilm activity against Methicillin-resistant Staphylococcus aureus assessed as biofilm substrate coverage at 2XMIC measured after 48 hrs by crystal violet staining based phase contrast microscopy (reference value: 81.43+/-3.57%); type: functional
[5] = Toxicity against Galleria mellonella assessed as visible injury at 20 mg/kg measured every 12 hrs for 120 hrs; type: organism-based; settings: in vivo
How it was run: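 Uninfected Galleria mellonella larvae (0.2–0.4 g, ten per group) given 20 mg kg−1 compound, alongside untreated, PBS and PBS + 2% DMSO vehicle controls; held at 37 °C and checked every 12 h for 120 h. Larvae that turned black and gave no response to stimulus counted dead; percentage survival recorded.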

Galleria mellonella = experiment: Modulation of immune response in MRSA-infected Galleria mellonella systemic infection model assessed as reduction in haemocytes in larva's circulating lymph at 10 mg/kg measured after 24 to 48 hrs by fluorescent microscopic analysis; type: functional, organism-based; settings: time 24-48 hrs
How it was run: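 Galleria mellonella larvae (0.2–0.4 g, ten per group) injected in the last proleg with MRSA, 5 × 10^8 cells per larva, then given 10 mg kg−1 compound; kept at 37 °C. Hemolymph collected on ice at 24 and 48 h post inoculation, diluted in PBS, counted with an automated cell counter and viewed with trypan blue (0.1%) under a fluorescent microscope.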

## Cc1ccc(C(C)C)c(OCc2cn(CCCN3C(=O)C(=O)c4ccccc43)nn2)c1
Klebsiella pneumoniae
  zone of inhibition at 50 µM: 21.2 mm
Staphylococcus aureus [1]
  MBC: 3.9 µM (≈ 1.63 µg/mL)
[2]
  IC50 at 72 h: 125 µM
Staphylococcus aureus [3]
  MBEC: 7.8 µM
Staphylococcus aureus [4]
  Activity: 1.83%
[5]
  Activity: Non-Toxic
Galleria mellonella
  Activity: Active
